Sampled rows, rich in hits. Any-hit rate of the full collection: about 1.3%.
RAD52 anneal inh: blocks human RAD52 DNA annealing | recombinant RAD52 DNA annealing, FRET fluorescence | inhibition, % at 18.7 µM | actives 0.46% (n = 360,000) | P43351;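 active = every replicate showing at least 50% inhibition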
Target sequence (P43351 whole entry, looked up): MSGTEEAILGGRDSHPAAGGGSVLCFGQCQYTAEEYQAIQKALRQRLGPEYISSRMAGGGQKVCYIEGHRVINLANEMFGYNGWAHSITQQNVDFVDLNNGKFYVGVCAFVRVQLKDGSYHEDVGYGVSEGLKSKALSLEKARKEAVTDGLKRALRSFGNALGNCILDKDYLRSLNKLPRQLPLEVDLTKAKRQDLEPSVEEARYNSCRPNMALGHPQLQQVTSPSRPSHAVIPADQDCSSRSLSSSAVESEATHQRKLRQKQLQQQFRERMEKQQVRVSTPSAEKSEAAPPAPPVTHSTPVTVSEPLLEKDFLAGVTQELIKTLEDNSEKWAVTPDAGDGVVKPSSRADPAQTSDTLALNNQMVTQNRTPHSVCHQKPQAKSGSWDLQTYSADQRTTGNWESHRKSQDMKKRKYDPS
GSIS activator: primary screen for activators of insulin secretion dependent on glucose, INS-1E cells, GLuc reporter luminescence; AID 743287; actives 0.61% (n = 370,000); INS-1E GLuc reporter insulin secretion, 2-3 h; activation, % at 16.6 µM;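 active = lowest replicate activation of at least 40%, so every replicate reaches that level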;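 note: 0% = median of neutral control wells and 100% = median of IBMX positive control wells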
RAD54 branch: inhibitors of human RAD54 branch migration; inhibition, % at 10.4 µM; actives 0.14% (n = 360,000); Q92698; RAD54 Holliday junction branch migration, FAM/BHQ fluorescence;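 active = mean normalized replicate activity at least 40 and at least half of replicates scoring 40 or more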;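 note: 0% = median of neutral control wells and 100% = median of positive control wells; inhibitors cause a drop in the FAM fluorescence signal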
S100A4 inh HTS: blocks human S100A4 binding to myosin IIA peptide; P26447; S100A4/TAMRA-MyoIIA peptide fluorescence polarization; inhibition, % at 10.7 µM; actives 0.14% (n = 360,000); AID 652163;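 active = mean inhibition of at least 70% across replicates, with every replicate also reaching that level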
Target sequence (P26447 whole entry, looked up): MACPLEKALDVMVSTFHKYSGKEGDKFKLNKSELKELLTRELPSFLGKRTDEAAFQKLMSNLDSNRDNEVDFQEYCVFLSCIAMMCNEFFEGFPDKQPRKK
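assay system = human S100A4 monomer with TAMRA-labelled myosin IIA peptide | also added = labelled myosin peptide probe, 5 nM | incubation = 5 min between mix addition and reading | control set = DMSO and TFP controls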
MLL AF4-AF9 inh: MLL-AF4/AF9 protein interaction inhibition; actives 0.47% (n = 350,000); inhibition, % at 10 µM; AID 651704; AlphaScreen, biotin-AF4 peptide binding to FLAG-AF9; P42568;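 active = every replicate reaching a set inhibition limit, whatever the replicate mean, cut at about 25% in these data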;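 note: 0% = plate neutral control median and 100% = total signal loss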
* = called active by the depositor; ! = not active in a repeat.

Results for CNC[C@H]1OCCCC[C@@H](C)Oc2ccc(NS(=O)(=O)c3cn(C)cn3)cc2C(=O)N([C@H](C)CO)C[C@@H]1C ?
RAD52 anneal inh: 0; GSIS activator: 23; RAD54 branch: 8; S100A4 inh HTS: -15; MLL AF4-AF9 inh: -17

Results for Cc1nc(N)c(C#N)c(-c2cccnc2)c1C ?
GSIS activator: 48*; RAD54 branch: 5

How did CCOc1ccc(C(=O)OCC(=O)NC2CCCC2)cc1OCC do in these assays?
RAD52 anneal inh: 1; GSIS activator: 41*; RAD54 branch: -7; S100A4 inh HTS: -7; MLL AF4-AF9 inh: -1

Results for C#CCOCCOCCOCCNc1nc(N2CCN(C(=O)[C@H](CCC(=O)O)n3cc(C(N)CO)nn3)CC2)nc(N2CCN(C(=O)[C@H](Cc3cc4ccccc4[nH]3)n3cc(C(N)[C@H](C)CC)nn3)CC2)n1 (some centres undefined) ?
RAD54 branch: 2

How did O=C(C[C@H]1C=C[C@H](NS(=O)(=O)c2ccc(F)cc2)[C@@H](CO)O1)NCCc1ccncc1 do in these assays?
RAD52 anneal inh: -2; GSIS activator: -6; RAD54 branch: -6; S100A4 inh HTS: 4; MLL AF4-AF9 inh: -1

How did COc1ccc(Nc2ccc(Cl)nn2)cc1 do in these assays?
RAD52 anneal inh: -8; GSIS activator: -2; RAD54 branch: -8; S100A4 inh HTS: -2; MLL AF4-AF9 inh: 43*

How did O=c1c2ccccc2nnn1Cc1ccccc1 do in these assays?
RAD52 anneal inh: -13; GSIS activator: 45*; S100A4 inh HTS: 8; MLL AF4-AF9 inh: 8

How did CC(=O)Nc1ccc(S(=O)(=O)Nc2ccc3c(c2)n(C)c(=O)n3C)c(C)c1 do in these assays?
RAD52 anneal inh: -7; GSIS activator: 98*; RAD54 branch: -1; S100A4 inh HTS: 1; MLL AF4-AF9 inh: 0

Results for CO[C@@H]1CN(C)C(=O)c2cc(NC(=O)c3ccc(Oc4ccccc4)cc3)ccc2OC[C@H](C)NC[C@@H]1C ?
RAD52 anneal inh: 22; GSIS activator: 13; RAD54 branch: 14; S100A4 inh HTS: 0; MLL AF4-AF9 inh: 10

What do the screens show for `C[C@@H]1CCCCO[C@@H](CN(C)C(=O)Nc2cccc3ccccc23)[C@H](C)CN([C@@H](C)CO)C(=O)c2cc(NC(=O)C3CCCCC3)ccc2O1`?
RAD52 anneal inh: 1; GSIS activator: 12; RAD54 branch: -1; S100A4 inh HTS: 117*; MLL AF4-AF9 inh: -3

How did Cn1cnc(S(=O)(=O)N2C[C@H](O)COC[C@H]3O[C@@H](CC(=O)NC4CCCC4)CC[C@@H]32)c1 do in these assays?
RAD52 anneal inh: 20; GSIS activator: 5; RAD54 branch: 0; S100A4 inh HTS: 4; MLL AF4-AF9 inh: -1

How did C[C@H]1CCCCO[C@@H](CN(C)Cc2ccncc2)[C@@H](C)CN([C@@H](C)CO)C(=O)c2cc(NC(=O)c3ccncc3)ccc2O1 do in these assays?
RAD52 anneal inh: -9; GSIS activator: 19; RAD54 branch: 1; S100A4 inh HTS: -1; MLL AF4-AF9 inh: -4

What do the screens show for `CCOc1ncccc1C(=O)OCC(=O)c1cccs1`?
RAD52 anneal inh: -9; GSIS activator: 50*; RAD54 branch: 7; S100A4 inh HTS: -1; MLL AF4-AF9 inh: 3

How did CC(=O)N1[C@H](C(=O)NCc2ccccc2F)[C@@H](CO)[C@@H]2Cn3c(cccc3=O)[C@@H]21 do in these assays?
RAD52 anneal inh: -34; GSIS activator: 5; RAD54 branch: -2; S100A4 inh HTS: 9; MLL AF4-AF9 inh: 2

Results for CCOC(=O)N1CCN(C(=O)c2ccc3c(=O)n(CCC4=CCCCC4)c(=S)[nH]c3c2)CC1 ?
RAD54 branch: 3

What do the screens show for `Cc1ccc(S(=O)(=O)Nc2cccc3c2O[C@H](CN(C)Cc2ccc(Cl)c(Cl)c2)[C@@H](C)CN([C@@H](C)CO)C3=O)cc1`?
GSIS activator: -22

How did CCNc1nc(NCC)nc(N(C#N)C(C)C)n1 do in these assays?
RAD52 anneal inh: 0; GSIS activator: 48*; S100A4 inh HTS: -2; MLL AF4-AF9 inh: 4

How did C[C@@H]1CN([C@@H](C)CO)C(=O)c2cccc(NC(=O)Nc3ccc(C(F)(F)F)cc3)c2O[C@H]1CN(C)Cc1ccc(Cl)c(Cl)c1 do in these assays?
RAD52 anneal inh: -2; GSIS activator: 44*; RAD54 branch: -9; S100A4 inh HTS: 18; MLL AF4-AF9 inh: 1

What do the screens show for `COc1ccc(OC)c(C2=Nn3c(nnc3-c3ccncc3)SC2)c1`?
RAD52 anneal inh: 0; GSIS activator: 41*; S100A4 inh HTS: 7; MLL AF4-AF9 inh: 4

How did O=C(c1ccccc1F)N1CC(=O)N2[C@H](CO)[C@H](c3ccc(C#Cc4ccccc4)cc3)[C@H]2C1 do in these assays?
RAD52 anneal inh: -7; GSIS activator: -24; S100A4 inh HTS: -6; MLL AF4-AF9 inh: -2

How did C[C@@H]1CN([C@H](C)CO)C(=O)c2cc(N(C)C)ccc2O[C@@H]1CN(C)Cc1ccc(-c2ccccc2)cc1 do in these assays?
RAD52 anneal inh: 11; GSIS activator: 7; RAD54 branch: -14; S100A4 inh HTS: -2; MLL AF4-AF9 inh: 47*

What do the screens show for `CCCc1cn(CC[C@@H]2CC[C@H](NC(=O)Nc3ccc4c(c3)OCO4)[C@H](CO)O2)nn1`?
RAD52 anneal inh: 10; GSIS activator: -5; RAD54 branch: -3; S100A4 inh HTS: 2; MLL AF4-AF9 inh: 0

How did C[C@@H]1CN([C@H](C)CO)C(=O)Cc2cc(NC(=O)Cc3ccccc3)ccc2O[C@@H]1CN(C)CC1CC1 do in these assays?
RAD52 anneal inh: 11; GSIS activator: 11; RAD54 branch: 1; S100A4 inh HTS: -5; MLL AF4-AF9 inh: 0

What do the screens show for `CN(CCC#N)C(=O)COC(=O)C1c2ccccc2Oc2ccccc21`?
RAD52 anneal inh: -9; GSIS activator: 7; RAD54 branch: -8; S100A4 inh HTS: -1; MLL AF4-AF9 inh: -2

What do the screens show for `COc1ccc(-c2cc3nc4ccccc4n3c(N)c2C#N)cc1`?
RAD52 anneal inh: -13; GSIS activator: 86*; S100A4 inh HTS: 2; MLL AF4-AF9 inh: -12

How did COC(=O)c1cc(S(=O)(=O)NCC2CCN(Cc3ccc(C)cc3)CC2)c[nH]1 do in these assays?
RAD52 anneal inh: -12; GSIS activator: 9; RAD54 branch: 0; S100A4 inh HTS: -6; MLL AF4-AF9 inh: -7

How did O=C(c1ccccc1NS(=O)(=O)c1ccc([N+](=O)[O-])cc1[N+](=O)[O-])N1O[C@@H]2C=C[C@H]1C2 do in these assays?
RAD52 anneal inh: -11; GSIS activator: 49*; RAD54 branch: 9; S100A4 inh HTS: 0; MLL AF4-AF9 inh: -1

Results for COCC(=O)N1C[C@H](C)[C@H](OC)CN(C)C(=O)c2ccc(NS(C)(=O)=O)cc2OC[C@H]1C ?
RAD52 anneal inh: -15; GSIS activator: -1; RAD54 branch: 6; S100A4 inh HTS: -1; MLL AF4-AF9 inh: -2

What do the screens show for `COc1ccc2c3c(n(C)c2c1)[C@H](CO)N(CC1CC1)CC31CCN(C(=O)CN(C)C)CC1`?
RAD52 anneal inh: 54*; GSIS activator: 7; S100A4 inh HTS: 18; MLL AF4-AF9 inh: 11

How did Cc1ccc(S(=O)(=O)N2C[C@@H]3N[C@H](C2)C3c2ccc(/C=C/c3ccccc3)cc2)cc1 (some centres undefined) do in these assays?
RAD52 anneal inh: -4; GSIS activator: 502*!; S100A4 inh HTS: inconclusive; MLL AF4-AF9 inh: 4

Bioassay records (PubChem)
